pIC50: −log10 of the molar value. The source made the active and inactive calls. The calls are words filed in the database; no cut-off is given here.
Key:
[1] = biological target: Tyrosine-protein kinase Blk (Homo sapiens) (UniProt P51451); assay: Inhibition of His-tagged human full length recombinant BLK expressed in baculovirus expression system at 100 nM by Z'-LYTE assay
How it was run: (§1)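 Z'-LYTE FRET kinase panel; phosphorylation of a reference peptide measured with ATP at each enzyme's Km. Compounds tested in 1% DMSO at 0.1 and/or 1 μM. Values are means of two independent experiments with standard deviations.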

[2] = biological target: Cyclin-dependent kinase 2 (Homo sapiens) (UniProt P24941); assay: Inhibition of human recombinant CDK2 at 100 nM by Z'-LYTE assay; how it was run: as §1
[3] = biological target: RAC-beta serine/threonine-protein kinase (Homo sapiens) (UniProt P31751); assay: Inhibition of His-tagged full length human recombinant AKT2 expressed in baculovirus expression system at 100 nM by Z'-LYTE assay; how it was run: as §1
[4] = biological target: Cyclin-dependent kinase 5 (Homo sapiens) (UniProt Q00535); assay: Inhibition of GST/His-tagged human full length recombinant CDK5 expressed in baculovirus expression system at 100 nM by Z'-LYTE assay; how it was run: as §1
[5] = biological target: Mitogen-activated protein kinase 14 (Homo sapiens) (UniProt Q16539); assay: Inhibition of GST-tagged human full length recombinant p38 alpha expressed in Escherichia coli at 1 uM by Z'-LYTE assay; how it was run: as §1
[6] = biological target: RAC-beta serine/threonine-protein kinase (Homo sapiens) (UniProt P31751); assay: Inhibition of His-tagged full length human recombinant AKT2 expressed in baculovirus expression system at 1 uM by Z'-LYTE assay; how it was run: as §1
[7] = test system: Epidermal growth factor receptor (Homo sapiens), P00533 [L858R,T790M,C797S]; assay: Ratio of IC50 for EGFR L858R/T790M/C797S triple mutant (unknown origin) using fluoresceine-labelled poly-GT peptide as substrate incubated for 1 hr to IC50 for EGFR L858R/T790M/C797S triple mutant (unknown origin) using fluoresceine-labelled poly-GT peptide as substrate preincubated with enzyme for 3 hrs followed by substrate and ATP addition
BaF3 [8] = assay: Cytotoxicity against mouse BaF3 cells harboring EGFR L858R/T790M/C797S triple mutant assessed as inhibition of cell proliferation measured after 72 hrs by MTS assay; format: functional, cell-based
How it was run: (§2)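 Ba/F3 cells carrying the respective EGFR triple mutant, grown in RPMI-1640 with 2 mM glutamine and 10% FBS at 37°C, 5% CO2. Seeded 20000 cells/well and treated the same day with increasing concentrations (DMSO ≤0.1% final). Viability read by MTS after 72 h, expressed as % inhibition versus untreated controls; at least three independent experiments.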

[9] = biological target: T1, Epidermal growth factor receptor (Homo sapiens, UniProt P00533, C797S/L858R/T790M); assay: Inhibition of EGFR L858R/T790M/C797S triple mutant (unknown origin) using fluoresceine-labelled poly-GT peptide as substrate incubated for 1 hr by TR-FRET assay
[10] = biological target: Tyrosine-protein kinase Lck (Homo sapiens) (UniProt P06239); assay: Inhibition of human recombinant LCK at 100 nM by Z'-LYTE assay; how it was run: as §1
[11] = biological target: Mitogen-activated protein kinase 3 (Homo sapiens) (UniProt P27361); assay: Inhibition of GST-tagged human full length recombinant ERK1 expressed in Escherichia coli at 1 uM by Z'-LYTE assay; how it was run: as §1
[12] = test system: Epidermal growth factor receptor (Homo sapiens), P00533 [L858R,T790M,C797S]; assay: Irreversible inhibiton of EGFR L858R/T790M/C797S triple mutant (unknown origin) assessed as residual enzyme activity using fluoresceine-labelled poly-GT peptide as substrate preincubated with enzyme for 3 hrs at 10XIC50 followed by 100-fold dilution and measured after 30 mins by rapid dilution assay based TR-FRET analysis; details: time 210.0 min
How it was run: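 It was then diluted 100-fold into Kinase Buffer A containing poly-GT substrate and 9 μM ATP. After 30 min, EDTA quench plus Eu-PY20 were added for 30 min before TR-FRET. Activity is given as % of no-inhibitor control; n = 5.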

BaF3 [13] = assay: Cytotoxicity against mouse BaF3 cells harboring EGFR del19/T790M/C797S triple mutant assessed as inhibition of cell proliferation measured after 72 hrs by MTS assay; format: functional, cell-based; how it was run: as §2
[14] = biological target: AMP-activated protein kinase, AMPK (Homo sapiens) (UniProt P54646+O43741+P54619+Q9UGJ0+Q9Y478+Q13131+Q9UGI9); assay: Inhibition of human recombinant AMPK at 100 nM by Z'-LYTE assay; format: protein-complex assay; how it was run: as §1
[15] = biological target: T1, Epidermal growth factor receptor; assay: Inhibition of EGFR L858R/T790M/C797S triple mutant (unknown origin) using fluoresceine-labelled poly-GT peptide as substrate preincubated with enzyme for 3 hrs followed by substrate and ATP addition by TR-FRET assay
[16] = biological target: T2, Aurora kinase A (Homo sapiens) (UniProt O14965); assay: Inhibition of His-tagged human full length recombinant AURKA expressed in baculovirus expression system at 100 nM by Z'-LYTE assay; how it was run: as §1
T2 sequence (whole entry): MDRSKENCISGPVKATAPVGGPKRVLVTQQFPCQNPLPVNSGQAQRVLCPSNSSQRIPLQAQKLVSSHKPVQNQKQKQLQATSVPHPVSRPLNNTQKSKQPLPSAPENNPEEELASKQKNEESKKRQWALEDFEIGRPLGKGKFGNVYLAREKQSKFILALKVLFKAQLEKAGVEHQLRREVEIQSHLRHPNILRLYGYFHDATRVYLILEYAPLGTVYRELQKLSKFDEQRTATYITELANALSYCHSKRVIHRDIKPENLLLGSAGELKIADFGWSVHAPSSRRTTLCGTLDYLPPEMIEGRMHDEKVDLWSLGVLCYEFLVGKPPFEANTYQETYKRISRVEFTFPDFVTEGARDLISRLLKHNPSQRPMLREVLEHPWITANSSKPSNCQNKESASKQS

[17] = biological target: Proto-oncogene tyrosine-protein kinase Src (Homo sapiens) (UniProt P12931); assay: Inhibition of C-terminal His-tagged human recombinant SRC expressed in baculovirus expression system at 100 nM by Z'-LYTE assay; how it was run: as §1
[18] = biological target: T1, Epidermal growth factor receptor; assay: Inhibition of EGFR L858R/T790M/C797S triple mutant (unknown origin) using […] preincubated with enzyme and ATP at 10XKm for 3 hrs followed by substrate addition and measured after 1 hr by TR-FRET assay
[19] = biological target: Rho-associated protein kinase 1 (Homo sapiens) (UniProt Q13464); assay: Inhibition of GST-tagged human recombinant ROCK1 (1 to 535 residues) expressed in baculovirus expression system at 100 to 1000 nM by Z'-LYTE assay; details: dose 100-1000 nM
[20] = test system: Epidermal growth factor receptor (Homo sapiens), P00533 [UNDEFINED MUTATION]; assay: Inhibition of EGFR del19/T790M/C797S triple mutant (unknown origin) using fluoresceine-labelled poly-GT peptide as substrate up to 10 uM preincubated with enzyme for 3 hrs followed by substrate and ATP addition by TR-FRET assay; details: dose microM <=10, time 3.0 hrs
[21] = biological target: Mitogen-activated protein kinase 3 (Homo sapiens) (UniProt P27361); assay: Inhibition of GST-tagged human full length recombinant ERK1 expressed in Escherichia coli at 100 to 1000 nM by Z'-LYTE assay; details: dose 100-1000 nM
[22] = biological target: Mitogen-activated protein kinase 14 (Homo sapiens) (UniProt Q16539); assay: Inhibition of GST-tagged human full length recombinant p38 alpha expressed in Escherichia coli at 100 to 1000 nM by Z'-LYTE assay; details: dose 100-1000 nM
[23] = biological target: Vascular endothelial growth factor receptor 2 (Homo sapiens) (UniProt P35968); assay: Inhibition of His-tagged human recombinant VEGFR2 (789 to 1356 residues) expressed in baculovirus expression system at 100 to 1000 nM by Z'-LYTE assay; details: dose 100-1000 nM; how it was run: as §1
Vascular endothelial growth factor receptor 2 (Homo sapiens), sequence (P35968 whole entry, the tested form may be a part): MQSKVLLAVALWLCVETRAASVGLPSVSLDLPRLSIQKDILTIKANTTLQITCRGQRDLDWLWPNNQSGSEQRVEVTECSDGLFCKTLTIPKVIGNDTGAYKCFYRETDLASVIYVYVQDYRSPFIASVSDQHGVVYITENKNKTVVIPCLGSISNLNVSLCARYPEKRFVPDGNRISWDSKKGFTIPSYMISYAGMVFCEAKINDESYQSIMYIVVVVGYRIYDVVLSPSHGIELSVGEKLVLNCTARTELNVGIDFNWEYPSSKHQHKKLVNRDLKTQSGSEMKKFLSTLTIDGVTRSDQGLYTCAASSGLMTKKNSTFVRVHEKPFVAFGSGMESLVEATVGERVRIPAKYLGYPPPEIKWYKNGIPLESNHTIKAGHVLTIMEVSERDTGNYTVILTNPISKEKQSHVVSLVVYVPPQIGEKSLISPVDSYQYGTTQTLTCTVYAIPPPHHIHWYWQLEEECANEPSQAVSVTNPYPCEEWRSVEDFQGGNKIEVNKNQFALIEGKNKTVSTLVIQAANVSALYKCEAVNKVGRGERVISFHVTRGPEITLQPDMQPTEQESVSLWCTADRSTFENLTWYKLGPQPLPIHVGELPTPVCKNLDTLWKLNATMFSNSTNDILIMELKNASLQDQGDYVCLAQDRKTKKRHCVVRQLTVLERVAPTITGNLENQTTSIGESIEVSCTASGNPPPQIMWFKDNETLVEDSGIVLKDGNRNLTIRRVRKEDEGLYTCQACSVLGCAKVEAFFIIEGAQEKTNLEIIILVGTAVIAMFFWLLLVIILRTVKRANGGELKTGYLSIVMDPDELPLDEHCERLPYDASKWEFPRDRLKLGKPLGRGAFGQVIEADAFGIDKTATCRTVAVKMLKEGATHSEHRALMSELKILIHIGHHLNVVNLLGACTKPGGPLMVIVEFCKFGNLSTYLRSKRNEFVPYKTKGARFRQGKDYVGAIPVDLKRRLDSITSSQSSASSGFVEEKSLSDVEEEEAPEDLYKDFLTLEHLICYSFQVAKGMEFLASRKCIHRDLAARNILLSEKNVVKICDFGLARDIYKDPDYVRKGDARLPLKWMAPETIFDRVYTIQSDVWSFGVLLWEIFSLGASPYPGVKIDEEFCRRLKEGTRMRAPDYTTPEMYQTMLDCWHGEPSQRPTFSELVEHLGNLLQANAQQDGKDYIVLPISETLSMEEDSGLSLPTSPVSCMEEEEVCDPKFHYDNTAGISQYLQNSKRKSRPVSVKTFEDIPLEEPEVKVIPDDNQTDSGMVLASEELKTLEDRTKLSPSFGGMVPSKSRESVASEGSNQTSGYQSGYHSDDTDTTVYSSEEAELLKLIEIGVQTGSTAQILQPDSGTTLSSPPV

RAC-beta serine/threonine-protein kinase (Homo sapiens), sequence (P31751 whole entry): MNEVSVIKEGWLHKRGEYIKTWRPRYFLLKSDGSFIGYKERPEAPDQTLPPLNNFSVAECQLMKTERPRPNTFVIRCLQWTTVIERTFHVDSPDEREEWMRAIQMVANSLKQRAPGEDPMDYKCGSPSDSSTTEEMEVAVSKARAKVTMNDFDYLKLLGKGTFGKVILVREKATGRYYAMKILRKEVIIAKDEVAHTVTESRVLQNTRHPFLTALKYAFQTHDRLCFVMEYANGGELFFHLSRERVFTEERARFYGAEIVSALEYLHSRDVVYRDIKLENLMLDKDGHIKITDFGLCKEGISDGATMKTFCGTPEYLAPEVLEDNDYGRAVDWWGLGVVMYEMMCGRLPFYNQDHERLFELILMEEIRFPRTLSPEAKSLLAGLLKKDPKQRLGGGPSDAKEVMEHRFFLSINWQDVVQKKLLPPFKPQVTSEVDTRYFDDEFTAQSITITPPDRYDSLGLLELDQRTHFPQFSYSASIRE
Tyrosine-protein kinase Blk (Homo sapiens), sequence (P51451 2-505 limits assumed): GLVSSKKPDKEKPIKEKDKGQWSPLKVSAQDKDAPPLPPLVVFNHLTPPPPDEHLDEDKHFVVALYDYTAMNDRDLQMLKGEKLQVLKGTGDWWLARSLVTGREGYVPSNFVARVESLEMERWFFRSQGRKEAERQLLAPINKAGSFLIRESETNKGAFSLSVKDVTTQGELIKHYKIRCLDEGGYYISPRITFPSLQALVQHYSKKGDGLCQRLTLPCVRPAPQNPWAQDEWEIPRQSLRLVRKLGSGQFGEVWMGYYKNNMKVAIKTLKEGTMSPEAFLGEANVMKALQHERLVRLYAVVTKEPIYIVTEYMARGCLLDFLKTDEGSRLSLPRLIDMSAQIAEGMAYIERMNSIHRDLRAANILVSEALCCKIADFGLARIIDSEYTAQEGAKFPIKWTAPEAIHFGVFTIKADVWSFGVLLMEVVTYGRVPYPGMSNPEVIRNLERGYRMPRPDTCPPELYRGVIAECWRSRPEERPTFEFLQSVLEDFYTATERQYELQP
Mitogen-activated protein kinase 14 (Homo sapiens), sequence (Q16539 whole entry, the tested form may be a part): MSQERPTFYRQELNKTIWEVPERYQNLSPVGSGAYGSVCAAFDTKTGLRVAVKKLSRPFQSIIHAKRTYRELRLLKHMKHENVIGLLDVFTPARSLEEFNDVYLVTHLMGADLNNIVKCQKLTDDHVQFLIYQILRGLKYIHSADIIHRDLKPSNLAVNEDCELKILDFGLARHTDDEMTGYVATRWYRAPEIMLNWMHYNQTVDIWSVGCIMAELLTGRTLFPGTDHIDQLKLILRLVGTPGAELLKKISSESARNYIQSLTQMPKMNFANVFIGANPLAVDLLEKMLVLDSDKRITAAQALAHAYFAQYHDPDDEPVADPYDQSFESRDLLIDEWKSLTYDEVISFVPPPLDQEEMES
Proto-oncogene tyrosine-protein kinase Src (Homo sapiens), sequence (P12931 2-536 limits assumed): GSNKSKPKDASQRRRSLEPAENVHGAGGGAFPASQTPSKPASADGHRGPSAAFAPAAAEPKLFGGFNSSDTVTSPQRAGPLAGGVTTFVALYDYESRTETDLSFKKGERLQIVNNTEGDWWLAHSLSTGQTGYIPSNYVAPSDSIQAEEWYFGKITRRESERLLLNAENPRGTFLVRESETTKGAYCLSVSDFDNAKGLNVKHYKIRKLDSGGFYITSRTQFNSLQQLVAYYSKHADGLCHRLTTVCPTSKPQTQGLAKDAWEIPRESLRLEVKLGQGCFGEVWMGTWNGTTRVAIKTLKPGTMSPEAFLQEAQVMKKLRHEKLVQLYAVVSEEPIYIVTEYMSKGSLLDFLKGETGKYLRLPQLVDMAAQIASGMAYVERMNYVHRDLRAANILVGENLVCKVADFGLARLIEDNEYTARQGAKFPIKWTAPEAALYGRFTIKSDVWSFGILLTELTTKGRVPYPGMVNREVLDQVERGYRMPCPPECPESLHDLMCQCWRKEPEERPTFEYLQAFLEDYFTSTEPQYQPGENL
Mitogen-activated protein kinase 3 (Homo sapiens), sequence (P27361 whole entry): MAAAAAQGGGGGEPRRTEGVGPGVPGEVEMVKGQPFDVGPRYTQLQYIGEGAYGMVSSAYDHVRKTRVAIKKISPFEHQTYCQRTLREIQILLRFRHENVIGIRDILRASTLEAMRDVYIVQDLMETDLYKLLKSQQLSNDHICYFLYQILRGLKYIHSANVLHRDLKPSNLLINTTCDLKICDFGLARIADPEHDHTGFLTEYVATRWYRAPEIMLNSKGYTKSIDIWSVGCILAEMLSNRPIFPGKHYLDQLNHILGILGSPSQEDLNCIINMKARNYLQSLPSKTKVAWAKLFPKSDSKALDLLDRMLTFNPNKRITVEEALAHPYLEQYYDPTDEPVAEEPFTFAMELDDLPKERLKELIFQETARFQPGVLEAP
Cyclin-dependent kinase 5 (Homo sapiens), sequence (Q00535 whole entry, looked up): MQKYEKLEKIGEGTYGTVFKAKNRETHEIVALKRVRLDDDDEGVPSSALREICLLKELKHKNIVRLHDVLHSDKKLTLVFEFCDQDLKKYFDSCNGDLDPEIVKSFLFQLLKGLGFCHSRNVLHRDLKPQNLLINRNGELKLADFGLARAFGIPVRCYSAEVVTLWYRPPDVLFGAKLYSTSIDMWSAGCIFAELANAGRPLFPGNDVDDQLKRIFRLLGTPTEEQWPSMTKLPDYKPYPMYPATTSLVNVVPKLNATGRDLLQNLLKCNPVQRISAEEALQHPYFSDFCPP
Tyrosine-protein kinase Lck (Homo sapiens), sequence (P06239 2-509 limits assumed): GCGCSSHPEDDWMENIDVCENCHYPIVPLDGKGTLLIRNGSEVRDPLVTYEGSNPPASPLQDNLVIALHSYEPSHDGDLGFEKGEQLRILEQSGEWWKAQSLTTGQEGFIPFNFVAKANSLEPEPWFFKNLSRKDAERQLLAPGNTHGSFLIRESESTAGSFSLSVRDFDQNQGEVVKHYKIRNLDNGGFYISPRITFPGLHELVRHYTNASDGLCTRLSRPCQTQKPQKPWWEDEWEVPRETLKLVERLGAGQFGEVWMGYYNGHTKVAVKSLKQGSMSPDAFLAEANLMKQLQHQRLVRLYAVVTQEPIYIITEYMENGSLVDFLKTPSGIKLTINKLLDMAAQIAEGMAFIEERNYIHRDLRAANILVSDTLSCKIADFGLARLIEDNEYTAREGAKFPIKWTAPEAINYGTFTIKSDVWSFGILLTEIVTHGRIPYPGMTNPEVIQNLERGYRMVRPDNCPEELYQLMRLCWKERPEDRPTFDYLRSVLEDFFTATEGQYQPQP

| SMILES | inhibition [1] | inhibition [2] | inhibition [3] | inhibition [4] | Ratio IC50 [7] | pIC50 [9] | inhibition [10] | Activity [12] | Activity (BaF3 [13]) | inhibition [14] | pIC50 [15] | inhibition [16] | inhibition [17] | further results |
| --- | --- | --- | --- | --- | --- | --- | --- | --- | --- | --- | --- | --- | --- | --- |
| COc1cc(N2CCN(C(C)=O)CC2)ccc1Nc1ncc(Cl)c(Nc2ccc(NCc3ccc(S(=O)(=O)F)cc3)cc2)n1 | inactive | inactive | inactive | inactive | 70 | 6.96 | inactive | < 25% | inactive | inactive | 8.82 | 30% | inactive | inhibition [5]: < 25%; inhibition [6]: 90%; pIC50 (BaF3 [8]; BaF3, 72 h): 6.30; inhibition [11]: < 25%; pIC50 [18]: 7.64 |
| C#CCNC(=O)c1cc(Nc2cc(C3CC3)[nH]n2)nc(N2CCN(Cc3ccc(S(=O)(=O)F)cc3)CC2)n1 | Active | Active | Active | Active | 40 | 6.61 | Active | < 25% | Active | Active | 8.22 | Active | Active | Activity (BaF3 [8]): Active; inhibition [19]: inactive; inhibition [20]: inactive; inhibition [21]: inactive; inhibition [22]: inactive; inhibition [23]: inactive |

— ChEMBL document CHEMBL4828755, “A sulfonyl fluoride derivative inhibits EGFRL858R/T790M/C797S by covalent modification of the catalytic lysine” (Eur J Med Chem, 2021)
